Test results: article PMC6488424 (European journal of medicinal chemistry, 2019)
One block for each compound: values may come before it.

Tests used:
[1] = system: CXCR4-positive MDA-MB-231 human breast cancer cells; assay: Matrigel invasion assay induced by CXCR4/CXCL12-mediated interaction; format: cell-based; conditions: MDA-MB-231, 22 h, read-out: Inhibition of cell invasion
Outline: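 MDA-MB-231 cells were pre-mixed with test compound (100 nM) and seeded in the upper well of a Matrigel-coated chamber in serum-free medium. The lower well held CXCL12α (200 ng/mL) as chemoattractant. After 22 h in a humidified incubator, non-invading cells were swabbed off, and invading cells on the filter underside were methanol-fixed and H&E-stained. Percent invasion came from counts of stained cells.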

MDA-MB-231 = assay: Cytotoxicity, cell viability; format: cell-based, human; conditions: concentrations as high as 100 μM, 24 h treatment
Outline: (§1)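 Cells were seeded at 3000 cells/well and held 24 h at 37 °C in a CO2 incubator. They were then exposed to the test compound for 24 h at 37 °C. MTT-type tetrazolium reagent (CellTiter 96AQ) was added for a further 2 h, and absorbance was read at 490 nm.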

MCF-10A = assay: Cytotoxicity, cell viability; format: cell-based, human; conditions: concentrations as high as 100 μM, 24 h treatment
Outline: as §1

SKBR3 = assay: Cytotoxicity, cell viability; format: cell-based, human; conditions: concentrations as high as 100 μM, 24 h treatment
Outline: as §1

[2] = Carrageenan-induced paw inflammation suppression test; format: in vivo; conditions: mouse paw after treatment with IIIm
CXCR4 = CXCR4 (Homo sapiens, UniProt P61073); format: binding; conditions: fold loss of affinity vs RB-108
Chain of CXCR4 (P61073 whole entry): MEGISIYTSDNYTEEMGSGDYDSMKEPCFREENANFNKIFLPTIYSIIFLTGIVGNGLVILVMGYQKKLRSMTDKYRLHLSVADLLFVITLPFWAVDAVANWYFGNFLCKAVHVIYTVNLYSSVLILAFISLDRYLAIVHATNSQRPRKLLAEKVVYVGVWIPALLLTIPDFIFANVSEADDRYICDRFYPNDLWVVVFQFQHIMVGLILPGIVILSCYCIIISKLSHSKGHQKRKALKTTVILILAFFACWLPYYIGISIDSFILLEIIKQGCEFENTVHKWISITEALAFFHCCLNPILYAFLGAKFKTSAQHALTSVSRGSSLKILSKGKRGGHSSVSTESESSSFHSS

Compound: c1cc(CN2CCCNCCNCCCNCC2)ccc1CN1CCCNCCNCCCNCC1 [AMD3100]
inhibition at 0.1 µM [1]: 55%

Compound: O=C(NCc1ccc(CNS(=O)(=O)c2ccc3c(c2)CCO3)cc1)c1ccc(F)cc1 [IIIm, 4-Fluoro-N-(4-(((2,3-dihydrobenzofuran)-5-sulfonamido)methyl)benzyl)benzamide]
Inhibition of proliferation (cytotoxicity) (MDA-MB-231): did not inhibit the proliferation
Inhibition of proliferation (cytotoxicity) (MCF-10A): did not inhibit the proliferation
Inhibition of proliferation (cytotoxicity) (SKBR3): did not inhibit the proliferation
Number of inflammatory cells accumulated in the paw tissue (histological analysis, H&E) [2]: markedly decreased

EC reduced compared with RB-108 (CXCR4): more than 1000 fold
Compound: Cc1ccc(S(=O)(=O)NCc2ccc(CNC(=O)c3ccc(F)cn3)cc2)cc1 [Ia, 5-Fluoro-N-(4-(((4-methylphenyl)sulfonamido)methyl)benzyl)picolinamide]

EC reduced compared with RB-108 (CXCR4): more than 1000 fold
Compound: Cc1ccc(S(=O)(=O)NCc2ccc(CNC(=O)c3ccc(F)nc3)cc2)cc1 [Ib, 6-Fluoro-N-(4-(((4-methylphenyl)sulfonamido)methyl)benzyl)nicotinamide]
